Assays:
Format in all cases: functional
[1] = tested on: Mycobacterium tuberculosis; assay: Antitubercular activity against INH-resistant Mycobacterium tuberculosis Spec.800 harboring InhA promoter mutation assessed as inhibition of microbial growth incubated for 1 week by MABA method; conditions: time 1 weeks
Procedure, shortened: (§1)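 Microplate Alamar Blue assay in Middlebrook 7H9 broth with 10% OADC. Inoculum from fresh LJ culture was adjusted to McFarland 1 and diluted 1:20. DMSO stocks were two-fold serially diluted to final 0.125–512 µg/ml, with growth and sterile controls. Plates ran 1 week at 37 °C, then Alamar blue was added for 24 h. MIC is the lowest concentration preventing the blue-to-pink change.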

[2] = tested on: Mycobacterium tuberculosis; assay: Antitubercular activity against PAS/INH/EMB/RMP-resistant Mycobacterium tuberculosis Spec.210 assessed as inhibition of microbial growth by classical test tube method
Procedure, shortened: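 Classical test-tube serial dilution in Youmans' modified Proskauer–Beck liquid medium with 10% bovine serum. Inoculum came from 14-day-old cultures. Compounds were given as DMSO solutions (stock 10 mg/ml), diluted geometrically in medium to 3.1–100 µg/ml, and incubated at 37 °C. MIC is the minimum concentration inhibiting growth relative to a no-compound control.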

[3] = tested on: Mycobacterium tuberculosis; assay: Antitubercular activity against PAS/INH/EMB/RMP-resistant Mycobacterium tuberculosis Spec.210 assessed as inhibition of microbial growth incubated for 1 week by MABA method; conditions: Mycobacterium tuberculosis, 210, 168 h; time 1 weeks; procedure, shortened: as §1
[4] = tested on: Mycobacterium tuberculosis; assay: Potency index, Ratio of ethambutol MIC to test compound MIC for antitubercular activity against PAS/INH/EMB/RMP-resistant Mycobacterium tuberculosis Spec.210 assessed as inhibition of microbial growth incubated for 1 week by MABA method; conditions: time 1 weeks
[5] = tested on: Mycobacterium tuberculosis; assay: Potency index, Ratio of isoniazid MIC to test compound MIC for antitubercular activity against PAS/INH/EMB/RMP-resistant Mycobacterium tuberculosis Spec.210 assessed as inhibition of microbial growth incubated for 1 week by MABA method; conditions: time 1 weeks
[6] = tested on: Mycobacterium tuberculosis; assay: Potency index, Ratio of rifampicin MIC to test compound MIC for antitubercular activity against PAS/INH/EMB/RMP-resistant Mycobacterium tuberculosis Spec.210 assessed as inhibition of microbial growth incubated for 1 week by MABA method; conditions: time 1 weeks
[7] = tested on: Mycobacterium tuberculosis; assay: Potency index, Ratio of streptomycin MIC to test compound MIC for antitubercular activity against PAS/INH/EMB/RMP-resistant Mycobacterium tuberculosis Spec.210 assessed as inhibition of microbial growth incubated for 1 week by MABA method; conditions: time 1 weeks

SMILES | MIC [1] | MIC [2] | MIC [3] | Ratio [4] | Ratio [5] | Ratio [6] | Ratio [7]
CC[C@@H](CO)NCCN[C@@H](CC)CO [ETHAMBUTOL] | 2 µg/mL | 50 µg/mL | 32 µg/mL |  |  |  | 
COc1ccc(Nc2nnnn2-c2cccc(F)c2)cc1 | 256 µg/mL |  | 16 µg/mL |  |  |  | 
CN[C@@H]1[C@H](O[C@H]2[C@H](O[C@H]3[C@H](O)[C@@H](O)[C@H](N=C(N)N)[C@@H](O)[C@@H]3N=C(N)N)O[C@@H](C)[C@]2(O)C=O)O[C@@H](CO)[C@H](O)[C@H]1O [STREPTOMYCIN] | 1 µg/mL | 25 µg/mL | 16 µg/mL |  |  |  | 
CO[C@H]1/C=C/O[C@@]2(C)Oc3c(C)c(O)c4c(O)c(c(/C=N/N5CCN(C)CC5)c(O)c4c3C2=O)NC(=O)/C(C)=C\C=C\[C@H](C)[C@H](O)[C@@H](C)[C@@H](O)[C@@H](C)[C@H](OC(C)=O)[C@@H]1C [RIFAMPIN] | 1 µg/mL | 50 µg/mL | 32 µg/mL |  |  |  | 
COc1ccc(NC(=S)Nc2cccc(Br)c2)cc1 |  | 50 µg/mL |  |  |  |  | 
COc1ccc(-n2nnnc2Nc2ccc(F)cc2)cc1 | 512 µg/mL |  | 32 µg/mL |  |  |  | 
COc1ccc(NC(=S)Nc2ccc(Cl)cc2)cc1 |  | 50 µg/mL |  |  |  |  | 
COc1ccc(NC(=S)Nc2cccc(F)c2)cc1 |  | 100 µg/mL |  |  |  |  | 
COc1ccc(NC(=S)Nc2ccc(Br)cc2)cc1 |  | > 100 µg/mL |  |  |  |  | 
COc1ccc(Nc2nnnn2-c2ccc(Br)cc2)cc1 | 256 µg/mL |  | 16 µg/mL |  |  |  | 
COc1ccc(-n2nnnc2Nc2cccc(F)c2)cc1 | 256 µg/mL |  | 8 µg/mL | 2 | 2 | 2 | 2
COc1ccc(-n2nnnc2Nc2cccc(Cl)c2)cc1 | 256 µg/mL |  | 32 µg/mL |  |  |  | 
COc1ccc(-n2nnnc2Nc2ccc(Cl)cc2)cc1 | 256 µg/mL |  | 16 µg/mL |  |  |  | 
COc1ccc(NC(=S)Nc2ccccc2F)cc1 |  | 100 µg/mL |  |  |  |  | 
COc1ccc(-n2nnnc2Nc2ccccc2Br)cc1 | 512 µg/mL |  | 64 µg/mL |  |  |  | 
COc1ccc(NC(=S)Nc2cccc(Cl)c2)cc1 |  | 100 µg/mL |  |  |  |  | 
COc1ccc(-n2nnnc2Nc2ccccc2F)cc1 |  |  | 16 µg/mL |  |  |  | 
COc1ccc(NC(=S)Nc2ccccc2Cl)cc1 |  | 50 µg/mL |  |  |  |  | 
COc1ccc(NC(=S)Nc2ccccc2Br)cc1 |  | 50 µg/mL |  |  |  |  | 
COc1ccc(Nc2nnnn2-c2ccccc2Cl)cc1 | 128 µg/mL |  | 8 µg/mL | 2 | 2 | 2 | 2
COc1ccc(Nc2nnnn2-c2ccccc2F)cc1 |  |  | 16 µg/mL |  |  |  | 
NNC(=O)c1ccncc1 [ISONIAZID] | 2 µg/mL | 12.5 µg/mL | 16 µg/mL |  |  |  | 
COc1ccc(Nc2nnnn2-c2ccccc2Br)cc1 | 256 µg/mL |  | 16 µg/mL |  |  |  | 
COc1ccc(-n2nnnc2Nc2ccccc2Cl)cc1 | 256 µg/mL |  | 8 µg/mL | 2 | 2 | 2 | 2
COc1ccc(Nc2nnnn2-c2cccc(Cl)c2)cc1 | 128 µg/mL |  | 8 µg/mL | 2 | 2 | 2 | 2
COc1ccc(Nc2nnnn2-c2ccc(F)cc2)cc1 | 128 µg/mL |  | 8 µg/mL | 2 | 2 | 2 | 2
COc1ccc(Nc2nnnn2-c2cccc(Br)c2)cc1 | 256 µg/mL |  | 16 µg/mL |  |  |  | 
COc1ccc(NC(S)=Nc2ccc(F)cc2)cc1 |  | 100 µg/mL |  |  |  |  | 
COc1ccc(Nc2nnnn2-c2ccc(Cl)cc2)cc1 | 128 µg/mL |  | 8 µg/mL | 2 | 2 | 2 | 2

Reference: ChEMBL document CHEMBL4680121, “Development of (4-methoxyphenyl)-1H-tetrazol-5-amine regioisomers as a new class of selective antitubercular agents” (Eur J Med Chem, 2020)
